Each block holds one compound with its values, some of them ahead of it. Active and inactive are the calls of the source. The calls are words filed in the database; no cut-off is given here.
Assays:
Mus musculus [1] = test: In vivo inhibition of LPS-stimulated TNF-alpha in mouse at 100 mg/kg peroral dose; NS = Not significant.; type: functional, organism-based; set-up: dose 100 mg/kg
In short: (§1)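 Female Balb/c mice (~20 g) received compound or vehicle orally in cremophor about 30 min before an i.v. challenge of E. coli 0111:B4 LPS (1.0 μg/mouse) plus D-gal (50 mg/kg) in pyrogen-free saline. One hour after challenge, the mice were bled by cardiac puncture. Serum TNF-α was measured by ELISA in duplicate, and compound levels by HPLC.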

[2] = Plasma level of compound was measured after 90 min post dose in mouse.; type: ADME, organism-based; conditions: read-out: Plasma level; in short: as §1
Mus musculus [3] = test: In vivo inhibition of LPS-stimulated TNF-alpha in mouse at 100 mg/kg peroral dose; type: functional; conditions: route oral
In short: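 Female Balb/c mice (~20 g) dosed orally in cremophor ~30 min before iv LPS (E. coli 0111:B4, 1.0 μg/mouse) plus D-gal (50 mg/kg) in pyrogen-free saline. Blood taken by cardiac puncture 1 h after challenge; serum TNF-α by ELISA in duplicate; serum compound levels by HPLC.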

MAP kinase p38 = MAP kinase p38 (Homo sapiens, UniProt O15264+Q15759+Q16539+P53778); test: Binding affinity against human Mitogen-activated protein kinase p38; type: protein assay
In short: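 Inhibitor at two concentrations (typically 1 and 0.1 μM, verified by HPLC); 60 min room temperature; excitation 332 nm, emission 420 nm. Duplicates; all points fit to equilibrium binding equation for Kd.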

[4] = Vss was measured after intravenous dosing at 1 mg/kg in female BALB/c mice(70% PEG400); type: ADME, organism-based; set-up: dose 1 mg/kg, route intravenous; conditions: mouse, in vivo, read-out: Vss
[5] = Bioavailability was measured after oral dosing at 10 mg/kg in female BALB/c mice(100% PEG400); type: ADME, organism-based; conditions: mouse, in vivo, read-out: Bioavailabiility
[6] = Half life was measured after intravenous dosing at 1 mg/kg in female BALB/c mice(70% PEG400); type: ADME, organism-based; set-up: dose 1 mg/kg, route intravenous; conditions: mouse, in vivo
[7] = Maximum time (Tmax) was measured after oral dosing at 10 mg/kg in male cynomolgus monkey (100% PEG400); type: ADME, organism-based, Macaca fascicularis; set-up: dose 10 mg/kg, route oral; conditions: in vivo
[8] = Bioavailability was measured after oral dosing at 10 mg/kg in male cynomolgus monkey (100% PEG400); type: ADME, organism-based, Macaca fascicularis; conditions: in vivo, read-out: Bioavailabiility
[9] = molecular target: Receptor tyrosine-protein kinase erbB-2 (Homo sapiens, UniProt P04626); test: Selectivity against HER2 kinase
[10] = Vss was measured after intravenous dosing at 1 mg/kg in male cynomolgus monkey (70% PEG400); type: ADME, organism-based, Macaca fascicularis; set-up: dose 1 mg/kg, route intravenous; conditions: in vivo, read-out: Vss
[11] = Plasma clearance (CL) was measured after intravenous dosing at 1 mg/kg in female BALB/c mice(70% PEG400); type: ADME, organism-based; set-up: dose 1 mg/kg, route intravenous; conditions: mouse
[12] = molecular target: cAMP-dependent protein kinase (PKA) (Homo sapiens, UniProt P22694+P17612+P22612); test: Selectivity against Protein kinase A (PKA); type: protein assay
[13] = Plasma clearance was measured after intravenous dosing at 1 mg/kg in male cynomolgus monkey (70% PEG400); type: ADME, organism-based, Macaca fascicularis; set-up: dose 1 mg/kg, route intravenous
[14] = Maximum conc. (Cmax) was measured after oral dosing at 10 mg/kg in male cynomolgus monkey (100% PEG400); type: ADME, organism-based, Macaca fascicularis; set-up: dose 10 mg/kg, route oral; conditions: in vivo
[15] = Maximum plasma conc. was measured after oral dosing at 10 mg/kg in female BALB/c mice(100% PEG400); type: ADME, organism-based; set-up: dose 10 mg/kg, route oral; conditions: mouse
[16] = Half-life was measured after intravenous dosing at 1 mg/kg in male cynomolgus monkey (70% PEG400); type: ADME, organism-based, Macaca fascicularis; set-up: dose 1 mg/kg, route intravenous; conditions: in vivo
[17] = Maximum time (Tmax) was measured after oral dosing at 10 mg/kg in female BALB/c mice(100% PEG400); type: ADME, organism-based; set-up: dose 10 mg/kg, route oral; conditions: mouse, in vivo
[18] = Selectivity against Protein kinase C alpha, Protein kinase C beta, Protein kinase C gamma
[19] = Plasma level of compound was measured after 90 min post dose in mouse; type: ADME, organism-based; conditions: read-out: Plasma level; in short: as §1

Receptor tyrosine-protein kinase erbB-2, sequence (P04626 whole entry): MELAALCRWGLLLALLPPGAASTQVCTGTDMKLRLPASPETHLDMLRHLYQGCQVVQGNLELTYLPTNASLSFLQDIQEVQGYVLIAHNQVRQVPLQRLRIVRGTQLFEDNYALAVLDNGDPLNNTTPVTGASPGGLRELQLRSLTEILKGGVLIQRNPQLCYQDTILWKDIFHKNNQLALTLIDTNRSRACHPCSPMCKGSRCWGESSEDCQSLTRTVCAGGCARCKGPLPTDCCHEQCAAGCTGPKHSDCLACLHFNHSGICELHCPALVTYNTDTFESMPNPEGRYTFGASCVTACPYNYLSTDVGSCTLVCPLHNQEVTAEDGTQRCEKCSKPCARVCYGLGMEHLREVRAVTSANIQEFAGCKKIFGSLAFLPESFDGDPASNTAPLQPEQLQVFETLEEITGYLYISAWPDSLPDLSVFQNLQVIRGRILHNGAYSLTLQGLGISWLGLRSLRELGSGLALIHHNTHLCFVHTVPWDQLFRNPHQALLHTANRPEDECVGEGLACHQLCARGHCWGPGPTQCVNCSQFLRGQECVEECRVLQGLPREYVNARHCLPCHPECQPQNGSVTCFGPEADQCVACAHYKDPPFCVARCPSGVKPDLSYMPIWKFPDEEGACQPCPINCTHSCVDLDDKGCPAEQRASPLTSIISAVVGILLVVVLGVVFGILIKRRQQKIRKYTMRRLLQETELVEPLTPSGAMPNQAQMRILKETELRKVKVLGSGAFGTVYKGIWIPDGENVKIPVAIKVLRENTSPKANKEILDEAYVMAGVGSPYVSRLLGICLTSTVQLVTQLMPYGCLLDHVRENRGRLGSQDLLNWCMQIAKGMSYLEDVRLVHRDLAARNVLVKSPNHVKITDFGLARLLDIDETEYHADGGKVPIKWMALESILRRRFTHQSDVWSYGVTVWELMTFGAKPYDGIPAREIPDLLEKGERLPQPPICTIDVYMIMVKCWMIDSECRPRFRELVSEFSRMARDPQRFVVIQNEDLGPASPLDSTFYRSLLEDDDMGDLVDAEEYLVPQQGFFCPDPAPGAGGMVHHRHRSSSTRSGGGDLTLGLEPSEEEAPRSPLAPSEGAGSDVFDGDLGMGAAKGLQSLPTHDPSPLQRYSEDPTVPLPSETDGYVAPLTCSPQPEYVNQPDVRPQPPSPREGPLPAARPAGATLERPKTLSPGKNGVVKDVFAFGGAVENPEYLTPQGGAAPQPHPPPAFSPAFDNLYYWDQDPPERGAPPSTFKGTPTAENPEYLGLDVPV

concentration at 1.5 h [2]: 100 ng/mL
SMILES: CC(C)(C)c1cc(NC(=O)Nc2ccccc2)n(-c2ccccc2)n1
NS (Mus musculus [1]): inactive

SMILES: Cc1ccc(-n2nc(C(C)(C)C)cc2NC(=O)Nc2ccccc2F)cc1
inhibition in vivo at 100 mg/kg (Mus musculus [3]): 90%
concentration at 1.5 h [2]: 51000 ng/mL

Kd (MAP kinase p38): 0.001 µM
SMILES: Cc1ccc(-n2nc(C(C)(C)C)cc2NC(=O)Nc2cccc3ccccc23)cc1

Vd [4]: 0.07 L/kg
bioavailability [5]: 23%
half-life [6]: 2.6 h
Tmax [7]: 3 h
bioavailability [8]: 80%
IC50 [9]: > 20 µM
Vd [10]: 1.9 L/kg
clearance [11]: 0.33 mL/min/kg
IC50 [12]: > 20 µM
clearance [13]: 14.4 mL/min/kg
Cmax [14]: 1700 ng/mL
Cmax [15]: 27000 ng/mL
half-life [16]: 1.6 h
Tmax [17]: 1 h
IC50 [18]: > 20 µM
SMILES: Cc1ccc(-n2nc(C(C)(C)C)cc2NC(=O)Nc2ccc(OCCN3CCOCC3)c3ccccc23)cc1 [DORAMAPIMOD]

SMILES: Cc1ccc(-n2nc(C(C)(C)C)cc2NC(=O)Nc2ccccc2)cc1
inhibition in vivo at 100 mg/kg (Mus musculus [3]): 67%
concentration at 1.5 h [19]: 11000 ng/mL

— ChEMBL document CHEMBL1135498, “Pyrazole urea-based inhibitors of p38 MAP kinase: from lead compound to clinical candidate” (J Med Chem, 2002)
